{"data": "Measured values from different studies", "CYP3A7": "Cytochrome P450 3A7 (CYP3A7, Homo sapiens, UniProt P24462)", "note": "pIC50: −log10 of the molar value."}
{"Structure (SMILES)": "COC(=O)N[C@H](C(=O)NN(CC[C@]1(Cc2ccccc2)C(=O)N([C@H]2c3ccccc3C[C@H]2O)C[C@@H]1O)Cc1ccc(Br)cc1)C(C)(C)C", "target or system": "MT4", "assay": "cell growth or viability, XTT", "conditions": "5 days", "endpoint": "CC50", "value": "> 50 µM"}
{"Structure (SMILES)": "C=C(C)[C@@]12O[C@@]3(/C=C/C=C/CCCCC)O[C@@H]1[C@@H]1[C@@H]4O[C@]4(CO)[C@@H](O)[C@]4(O)C(=O)C(C)=C[C@H]4[C@@]1(O3)[C@H](C)[C@H]2OC(=O)/C=C/c1ccccc1", "target or system": "MT4", "assay": "cell growth or viability, ATP luminescence", "conditions": "96 h", "endpoint": "pIC50", "value": "< 7.47"}
{"Structure (SMILES)": "CC[C@H](C)[C@H]1C(=O)N2CCC[C@H]2C(=O)O[C@H](C(C)(C)C)C[C@@H](C)C[C@H](O)[C@H](C)C2=N[C@H](CCC(=O)N[C@@H](Cc3ccc(OC)cc3)C(=O)N(C)[C@@H](C)C(=O)N1C)CS2", "assay": "metabolic stability", "test system": "female CD-1 mouse, liver microsomes", "conditions": "1 µM, 0 h, pH 7.4", "endpoint": "compound remaining", "value": "100%"}
{"Structure (SMILES)": "CCCCCC/C=C/CC(=O)O[C@@]12[C@H](OC(=O)c3ccccc3)[C@@H](C)[C@]3(O)[C@@H]4C=C(C)C(=O)[C@@]4(O)[C@H](O)C(CO)=C[C@H]3[C@@H]1C2(C)C", "target or system": "MT4", "assay": "cell growth or viability, ATP luminescence", "endpoint": "CC50", "value": "> 7 µM"}
{"Structure (SMILES)": "O=C(O)C(F)(F)C(F)(F)C(F)(F)C(F)(F)C(F)(F)C(F)(F)C(F)(F)F", "target or system": "CYP3A7", "assay": "enzyme activity, inhibitor", "conditions": "10 µM, pH 7.4", "endpoint": "inhibition", "value": "16.3%"}
{"Structure (SMILES)": "Cc1ncc2n1-c1ccc(Cl)cc1C(c1ccccc1F)=NC2", "assay": "metabolic stability", "test system": "male CD-1 mouse, liver microsomes", "conditions": "1 µM, 30 min", "endpoint": "compound remaining", "value": "< 7%"}
{"Structure (SMILES)": "O=S(=O)(O)C(F)(F)C(F)(F)C(F)(F)C(F)(F)C(F)(F)C(F)(F)C(F)(F)C(F)(F)F", "target or system": "CYP3A7", "assay": "enzyme activity, inhibitor, fluorescence", "endpoint": "pIC50", "value": 4.69}
{"Structure (SMILES)": "C#Cc1ccc2c(c1)C(c1ccccc1F)=N[C@@H](C)c1c(C(=O)OCC(F)(F)F)ncn1-2", "assay": "metabolic stability", "test system": "mouse, liver microsomes", "conditions": "20 min", "endpoint": "compound remaining", "value": "< 5%"}
{"Structure (SMILES)": "C=C(C)[C@@]12O[C@@]3(/C=C/C=C/CCCCC)O[C@@H]1[C@@H]1[C@@H]4O[C@]4(CO)[C@@H](O)[C@]4(O)C(=O)C(C)=C[C@H]4[C@@]1(O3)[C@H](C)[C@H]2OC(=O)/C=C/c1ccc(O)c(OC)c1", "target or system": "MT4", "assay": "cell growth or viability, ATP luminescence", "conditions": "96 h", "endpoint": "pIC50", "value": "< 7.47"}
{"Structure (SMILES)": "COC(=O)N[C@H](C(=O)NN(CC[C@@]1(Cc2ccccc2)C(=O)N([C@H]2c3ccccc3C[C@H]2O)C[C@@H]1O)Cc1ccc(-c2cccnc2)cc1)C(C)(C)C", "target or system": "MT4", "assay": "cell growth or viability, XTT", "conditions": "5 days", "endpoint": "CC50", "value": "> 50 µM"}
{"Structure (SMILES)": "C=C(C)[C@@]12O[C@@]3(c4ccccc4)O[C@@H]1[C@@H]1[C@@H]4O[C@]4(CO)[C@@H](O)[C@]4(O)C(=O)C(C)=C[C@H]4[C@@]1(O3)[C@H](C)[C@H]2OC(=O)/C=C/C=C/C=C/CCC", "target or system": "MT4", "assay": "cell growth or viability, ATP luminescence", "conditions": "96 h", "endpoint": "pIC50", "value": "< 7.47"}
{"Structure (SMILES)": "Cc1ncc2n1-c1ccc(Cl)cc1C(c1ccccc1F)=NC2", "assay": "metabolic stability", "test system": "CD-1 mouse, hepatocytes", "conditions": "1 µM, 4 h", "endpoint": "compound remaining", "value": "0.3%"}
{"Structure (SMILES)": "CCCC/C=C/C=C/CC(=O)O[C@@]12[C@H](OC(=O)c3ccccc3)[C@@H](C)[C@@]3(O)[C@@H](C=C(CO)C[C@]4(O)C(=O)C(C)=C[C@@H]34)[C@@H]1C2(C)C", "target or system": "MT4", "assay": "cell growth or viability, ATP luminescence", "endpoint": "CC50", "value": "> 7 µM"}
{"Structure (SMILES)": "C=C(C)[C@@]12O[C@@]3(/C=C/C=C/CCCCC)O[C@@H]1[C@@H]1[C@@H]4O[C@]4(CO)[C@@H](O)[C@]4(O)C(=O)C(C)=C[C@H]4[C@@]1(O3)[C@H](C)[C@H]2OC(=O)c1ccccc1", "target or system": "MT4", "assay": "cell growth or viability, ATP luminescence", "conditions": "96 h", "endpoint": "pIC50", "value": "< 7.47"}
